Measured values collected from several papers.
Target: Mitogen-activated protein kinase 7 (MAPK7, Homo sapiens, UniProt Q13164)

SMILES	effect on	action	method	tested at	measurement	value
COc1ccc2[nH]c3c4[nH]c5ccc(OC)cc5c4c4c(c3c2c1)C(=O)NC4=O	binding			1 µM	remaining binding	69%
CC#CC(=O)N1CCC[C@H]1c1nc(-c2ccc(C(=O)Nc3ccccn3)cc2)c2c(N)nccn12	enzyme activity	inhibitor		1 µM	inhibition	0%
Cc1cc(O)c(-c2ccc([C@@H](C)CN(C)C)cc2)c2c1[nH]c(=O)c1sccc12	enzyme activity	inhibitor		0.1 µM	inhibition	-0.313%
C[C@]1(O)CCCN(c2nc(Nc3ccc(S(=O)(=O)N[C@H]4CC[C@H](CN5CCN(c6ccc(C7CCC(=O)NC7=O)cc6F)CC5)CC4)cc3F)ncc2C(F)(F)F)C1 (some centres unmarked)	binding		competition with immobilised ligand	1 µM	remaining binding	37%
C[C@H]1CC[C@H](n2c3cnccc3c3cnc(Nc4ccc5c(n4)CCN(C(=O)CO)C5)nc32)CC1	cell-free assay			1 µM	remaining signal	92%
CO[C@@H]1[C@H](N(C)C(=O)c2ccccc2)C[C@H]2O[C@]1(C)n1c3ccccc3c3c4c(c5c6ccccc6n2c5c31)C(=O)NC4	enzyme activity	inhibitor		1 µM	inhibition	0%
CCCCC(=O)Nc1ccc(-c2ccc3ncn(CCC)c(=O)c3c2)cn1	binding		competition with immobilised ligand	0.5 µM	remaining binding	82%
C[C@]1(O)CCCN(c2nc(Nc3ccc(S(=O)(=O)N[C@H]4CC[C@H](CN5CCN(c6ccc(C7CCC(=O)NC7=O)cc6F)CC5)CC4)cc3Cl)ncc2C(F)(F)F)C1 (some centres unmarked)	binding		competition with immobilised ligand	1 µM	remaining binding	18%
